Results: ChEMBL document CHEMBL1926597, “Isoflavonoids and coumarins from Glycyrrhiza uralensis: antibacterial activity against oral pathogens and conversion of isoflavans into isoflavan-quinones during purification” (J Nat Prod, 2011)
Calls of active or inactive are those of the source. No cut-off for these calls is given here.

How the values were obtained:
Streptococcus mutans [1] = experiment: Antibacterial activity against Streptococcus mutans ATCC 25175 assessed as growth inhibition at 1.25 to 10 ug/ml after 24 hrs by microplate dilution assay; format: functional, organism-based
Streptococcus sobrinus [2] = experiment: Antibacterial activity against Streptococcus sobrinus ATCC 33478 assessed as growth inhibition at 1.25 to 10 ug/ml after 24 hrs by microplate dilution assay; format: functional, organism-based
Prevotella intermedia [3] = experiment: Antibacterial activity against Prevotella intermedia ATCC 25611 assessed as growth inhibition at 1.25 to 10 ug/ml after 24 hrs by microplate dilution assay; format: functional, organism-based
In short: (§1)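 Todd Hewitt broth with hemin (10 μg/mL) and vitamin K (1 μg/mL). 24-h cultures were diluted to OD660 0.2 and mixed 1:1 with serial dilutions in broth (compounds 10 to 1.25 μg/mL; penicillin G 2.5 to 0.00625 μg/mL). Plates were incubated 24 h at 37 °C anaerobically (N2–H2–CO2 75:10:15), then OD660 was read against no-compound control wells. Triplicates were given as mean ± SD; Student's t test was applied when inhibition was ≥20%.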

Streptococcus mutans [4] = experiment: Antibacterial activity against Streptococcus mutans ATCC 25175 assessed as growth inhibition at 0.00625 to 2.5 ug/ml after 24 hrs by microplate dilution assay; format: functional, organism-based
Streptococcus sobrinus [5] = experiment: Antibacterial activity against Streptococcus sobrinus ATCC 33478 assessed as growth inhibition at 0.00625 to 2.5 ug/ml after 24 hrs by microplate dilution assay; format: functional, organism-based
Fusobacterium nucleatum [6] = experiment: Antibacterial activity against Fusobacterium nucleatum ATCC 25586 assessed as growth inhibition at 0.00625 to 2.5 ug/ml ug/ml after 24 hrs by microplate dilution assay; format: functional, organism-based; in short: as §1
Porphyromonas gingivalis [7] = experiment: Antibacterial activity against Porphyromonas gingivalis ATCC 33277 assessed as growth inhibition at 0.00625 to 2.5 ug/ml ug/ml after 24 hrs by microplate dilution assay; format: functional; in short: as §1
Prevotella intermedia [8] = experiment: Antibacterial activity against Prevotella intermedia ATCC 25611 assessed as growth inhibition at 0.00625 to 2.5 ug/ml ug/ml after 24 hrs by microplate dilution assay; format: functional, organism-based; in short: as §1
Streptococcus mutans [9] = experiment: Antibacterial activity against Streptococcus mutans ATCC 25175 assessed as growth inhibition at 10 ug/ml after 24 hrs by microplate dilution assay; format: functional, organism-based
Streptococcus sobrinus [10] = experiment: Antibacterial activity against Streptococcus sobrinus ATCC 33478 assessed as growth inhibition at 10 ug/ml after 24 hrs by microplate dilution assay; format: functional, organism-based
Fusobacterium nucleatum [11] = experiment: Antibacterial activity against Fusobacterium nucleatum ATCC 25586 assessed as growth inhibition at 1.25 to 10 ug/ml after 24 hrs by microplate dilution assay; format: functional, organism-based; in short: as §1
Porphyromonas gingivalis [12] = experiment: Antibacterial activity against Porphyromonas gingivalis ATCC 33277 assessed as growth inhibition at 1.25 to 10 ug/ml after 24 hrs by microplate dilution assay; format: functional; in short: as §1

Row | SMILES | growth inhibition (GI) (Streptococcus mutans [1]) | growth inhibition (GI) (Streptococcus sobrinus [2]) | growth inhibition (GI) (Prevotella intermedia [3]) | also measured
1 | COc1cc2oc(=O)c(-c3ccc(O)cc3O)cc2c(OC)c1CC=C(C)C | inactive | inactive | Active | 
2 | COc1c(CC=C(C)C)c(O)cc2oc(=O)c(-c3ccc(O)cc3O)cc12 | inactive | inactive | Active | 
3 | CC1(C)S[C@@H]2[C@H](NC(=O)Cc3ccccc3)C(=O)N2[C@H]1C(=O)O |  |  |  | growth inhibition (GI) (Streptococcus mutans [4]): Active; growth inhibition (GI) (Streptococcus sobrinus [5]): Active; growth inhibition (GI) (Fusobacterium nucleatum [6]): Active; growth inhibition (GI) (Porphyromonas gingivalis [7]): Active; growth inhibition (GI) (Prevotella intermedia [8]): Active
4 | COc1c(CC=C(C)C)c(O)cc2c1C[C@H](c1ccc(O)c(CC=C(C)C)c1O)CO2 |  |  | Active | growth inhibition (GI) (Streptococcus mutans [9]): Active; growth inhibition (GI) (Streptococcus sobrinus [10]): Active; growth inhibition (GI) (Fusobacterium nucleatum [11]): Active; growth inhibition (GI) (Porphyromonas gingivalis [12]): Active
5 | COc1cc2c(c(OC)c1CC=C(C)C)C[C@H](C1=CC(=O)C(O)=C(CC=C(C)C)C1=O)CO2 | inactive | inactive | Active | 
6 | COc1cc2c(c(OC)c1CC=C(C)C)C[C@H](c1ccc(O)cc1O)CO2 | inactive | inactive | Active | 
7 | CC(C)=CCc1cc(-c2coc3cc(O)cc(O)c3c2=O)c(O)cc1O | inactive | inactive | Active | 
